ChEMBL document CHEMBL5058577, “EUbOPEN Chemogenomics Library 2 (Multiplex)” (2022)

Test system: Fibroblast
Assay: Multiplex assay against human fibroblast
Type: toxicity, cell-based
Method in brief: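 With compound added, live cells were imaged on a CQ1 microscope at 37°C and 5% CO2; staining with Hoechst33342, BioTracker Green Microtubule Cytoskeleton Dye, MitoTracker Red and Annexin V Alexa Fluor 680 had been done at seeding. The CellPathfinder machine-learning gating scheme split cells into Hoechst high-intensity objects or normal cells, normal cells into healthy, pyknosed or fragmented nuclei, and pyknosed cells into mitotic or apoptotic. The tubulin, mitochondrial-mass and membrane-permeability phenotypes are per cents of healthy-nucleus cells.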

[1] = 12 h, 1 µM, compound concentration 1 uM, replicate 1
[2] = 12 h, 1 µM, compound concentration 1 uM, replicate 2
[3] = 12 h, 10 µM, compound concentration 10 uM, replicate 1
[4] = 12 h, 10 µM, compound concentration 10 uM, replicate 2
[5] = 24 h, 1 µM, compound concentration 1 uM, replicate 1
[6] = 24 h, 1 µM, compound concentration 1 uM, replicate 2
[7] = 24 h, 10 µM, compound concentration 10 uM, replicate 1
[8] = 24 h, 10 µM, compound concentration 10 uM, replicate 2
[9] = 48 h, 1 µM, compound concentration 1 uM, replicate 1
[10] = 48 h, 1 µM, compound concentration 1 uM, replicate 2
[11] = 48 h, 10 µM, compound concentration 10 uM, replicate 1
[12] = 48 h, 10 µM, compound concentration 10 uM, replicate 2

Q: What does the source list for `COc1cc(OC2CCN(C(C)=O)CC2)ccc1C(=O)N1CCC(N2C(=O)OCc3ccccc32)CC1`?
A: Population Apoptotic (%) [1]: 41%; Population Fragmented Nuclei (%) [1]: 12%; Population Healthy Nuclei (%) [1]: 64%; Population Hoechst High Intensity Objects (%) [1]: 5%; Population Membrane Permeable-Phenotype (%) [1]: 2%; Population Mitochondria Different-Phenotype (%) [1]: 5%; Population Mitotic Cells (%) [1]: 58%; Population Normal (%) [1]: 94%; Population Pyknosed Nuclei (%) [1]: 22%; Population Tubulin-Different-Phenotype (%) [1]: 32%; Total Cell Count [1]: 157; Population Apoptotic (%) [2]: 40%; Population Fragmented Nuclei (%) [2]: 29%; Population Healthy Nuclei (%) [2]: 52%; Population Hoechst High Intensity Objects (%) [2]: 3%; Population Membrane Permeable-Phenotype (%) [2]: 0%; Population Mitochondria Different-Phenotype (%) [2]: 3%; Population Mitotic Cells (%) [2]: 59%; Population Normal (%) [2]: 96%; Population Pyknosed Nuclei (%) [2]: 17%; Population Tubulin-Different-Phenotype (%) [2]: 34%; Total Cell Count [2]: 159; Population Apoptotic (%) [3]: 52%; Population Fragmented Nuclei (%) [3]: 10%; Population Healthy Nuclei (%) [3]: 73%; Population Hoechst High Intensity Objects (%) [3]: 3%; Population Membrane Permeable-Phenotype (%) [3]: 0%; Population Mitochondria Different-Phenotype (%) [3]: 6%; Population Mitotic Cells (%) [3]: 48%; Population Normal (%) [3]: 96%; Population Pyknosed Nuclei (%) [3]: 16%; Population Tubulin-Different-Phenotype (%) [3]: 54%; Total Cell Count [3]: 161; Population Apoptotic (%) [4]: 37%; Population Fragmented Nuclei (%) [4]: 32%; Population Healthy Nuclei (%) [4]: 40%; Population Hoechst High Intensity Objects (%) [4]: 6%; Population Membrane Permeable-Phenotype (%) [4]: 2%; Population Mitochondria Different-Phenotype (%) [4]: 10%; Population Mitotic Cells (%) [4]: 62%; Population Normal (%) [4]: 93%; Population Pyknosed Nuclei (%) [4]: 28%; Population Tubulin-Different-Phenotype (%) [4]: 56%; Total Cell Count [4]: 134; Population Apoptotic (%) [5]: 63%; Population Fragmented Nuclei (%) [5]: 19%; Population Healthy Nuclei (%) [5]: 63%; Population Hoechst High Intensity Objects (%) [5]: 1%; Population Membrane Permeable-Phenotype (%) [5]: 0%; Population Mitochondria Different-Phenotype (%) [5]: 4%; Population Mitotic Cells (%) [5]: 36%; Population Normal (%) [5]: 98%; Population Pyknosed Nuclei (%) [5]: 17%; Population Tubulin-Different-Phenotype (%) [5]: 32%; Total Cell Count [5]: 170; Population Apoptotic (%) [6]: 48%; Population Fragmented Nuclei (%) [6]: 28%; Population Healthy Nuclei (%) [6]: 51%; Population Membrane Permeable-Phenotype (%) [6]: 5%; Population Mitochondria Different-Phenotype (%) [6]: 3%; Population Mitotic Cells (%) [6]: 51%; Population Pyknosed Nuclei (%) [6]: 19%; Population Tubulin-Different-Phenotype (%) [6]: 31%; Total Cell Count [6]: 155; Population Apoptotic (%) [7]: 36%; Population Fragmented Nuclei (%) [7]: 13%; Population Healthy Nuclei (%) [7]: 74%; Population Hoechst High Intensity Objects (%) [7]: 7%; Population Membrane Permeable-Phenotype (%) [7]: 1%; Population Mitochondria Different-Phenotype (%) [7]: 7%; Population Mitotic Cells (%) [7]: 63%; Population Normal (%) [7]: 92%; Population Pyknosed Nuclei (%) [7]: 11%; Population Tubulin-Different-Phenotype (%) [7]: 39%; Total Cell Count [7]: 172; Population Apoptotic (%) [8]: 43%; Population Fragmented Nuclei (%) [8]: 34%; Population Healthy Nuclei (%) [8]: 48%; Population Membrane Permeable-Phenotype (%) [8]: 3%; Population Mitochondria Different-Phenotype (%) [8]: 10%; Population Mitotic Cells (%) [8]: 56%; Population Pyknosed Nuclei (%) [8]: 17%; Population Tubulin-Different-Phenotype (%) [8]: 70%; Total Cell Count [8]: 145; Population Apoptotic (%) [9]: 40%; Population Fragmented Nuclei (%) [9]: 14%; Population Healthy Nuclei (%) [9]: 70%; Population Hoechst High Intensity Objects (%) [9]: 7%; Population Membrane Permeable-Phenotype (%) [9]: 0%; Population Mitochondria Different-Phenotype (%) [9]: 5%; Population Mitotic Cells (%) [9]: 59%; Population Normal (%) [9]: 92%; Population Pyknosed Nuclei (%) [9]: 14%; Population Tubulin-Different-Phenotype (%) [9]: 35%; Total Cell Count [9]: 160; Population Apoptotic (%) [10]: 58%; Population Fragmented Nuclei (%) [10]: 32%; Population Healthy Nuclei (%) [10]: 52%; Population Hoechst High Intensity Objects (%) [10]: 3%; Population Membrane Permeable-Phenotype (%) [10]: 4%; Population Mitochondria Different-Phenotype (%) [10]: 4%; Population Mitotic Cells (%) [10]: 41%; Population Normal (%) [10]: 96%; Population Pyknosed Nuclei (%) [10]: 15%; Population Tubulin-Different-Phenotype (%) [10]: 43%; Total Cell Count [10]: 163; Population Apoptotic (%) [11]: 57%; Population Fragmented Nuclei (%) [11]: 10%; Population Healthy Nuclei (%) [11]: 79%; Population Hoechst High Intensity Objects (%) [11]: 5%; Population Membrane Permeable-Phenotype (%) [11]: 0%; Population Mitochondria Different-Phenotype (%) [11]: 13%; Population Mitotic Cells (%) [11]: 42%; Population Normal (%) [11]: 94%; Population Pyknosed Nuclei (%) [11]: 9%; Population Tubulin-Different-Phenotype (%) [11]: 51%; Total Cell Count [11]: 155; Population Apoptotic (%) [12]: 56%; Population Fragmented Nuclei (%) [12]: 36%; Population Healthy Nuclei (%) [12]: 51%; Population Hoechst High Intensity Objects (%) [12]: 3%; Population Membrane Permeable-Phenotype (%) [12]: 3%; Population Mitochondria Different-Phenotype (%) [12]: 10%; Population Mitotic Cells (%) [12]: 43%; Population Normal (%) [12]: 96%; Population Pyknosed Nuclei (%) [12]: 12%; Population Tubulin-Different-Phenotype (%) [12]: 69%; Total Cell Count [12]: 134
